Results from different studies.
Protocols differ between the studies behind these lines.
Target: Focal adhesion kinase 1 (PTK2, Homo sapiens, UniProt Q05397)

| Structure (SMILES) | effect on | mode | technique | concentration | measurement | value |
| --- | --- | --- | --- | --- | --- | --- |
| COCCOc1nc(-c2ccc(Cl)nc2)nc2c1CN(C(=O)c1ncn3ccccc13)CC2 | cell-free assay |  | competition with immobilised ligand | 0.1 µM | remaining binding | 99% |
| CC(C)(O)[C@H]1CC[C@H](Nc2ccc3ncc(-c4cccc(C(F)(F)F)c4)n3n2)CC1 | enzyme activity | inhibitor |  | 1 µM | remaining activity | 83.5% |
| COc1cc2nccc(Oc3ccc(NC(=O)c4c5n(n(-c6ccc(F)cc6)c4=O)CCCC5)cc3)c2cc1OC | enzyme activity | inhibitor |  | 0.1 µM | inhibition | -10% |
| O=C(Nc1cnn(-c2csc(C(=O)NC3COC3)c2)c1)Nc1ccccc1Cl | enzyme activity | inhibitor |  | 5 µM | remaining activity | 95.7% |
| N[C@@H]1CCN(c2nccc(-c3cnn4ncccc34)n2)C1 | cell-free assay |  |  | 1 µM | remaining signal | 97% |
| CC(=O)Nc1c(C(C)=O)c(=O)n(C)c2nc(-c3ccc(Cl)cc3Cl)c(-c3ccc(Cl)cc3)cc12 | cell-free assay |  | competition with immobilised ligand | 1 µM | remaining binding | 100% |
| COc1cc(-c2cc(-c3ccc(N4CCNCC4)cc3)cnc2C)cc(OC)c1OC | enzyme activity | inhibitor |  | 1 µM | inhibition | 16% |
| COc1ccnn2ncc(-c3ccnc(N(C)C)n3)c12 | cell-free assay |  |  | 1 µM | remaining signal | 100% |
| CCCS(=O)(=O)Nc1ccc(F)c(C(=O)c2c[nH]c3ncc(-c4ccc(Cl)cc4)cc23)c1F | enzyme activity | inhibitor |  | 1 µM | inhibition | < 10% |
| Cc1cc(NC(=O)c2cccc3cc(-c4cccc5[nH]nc(N)c45)ccc23)ccc1F | enzyme activity | inhibitor |  | 0.1 µM | activity vs control | 98% |
| CS(=O)(=O)Nc1cccc(-c2csc(NC(=O)CSc3nc4nccnc4c(=O)n3CCc3ccccc3)n2)c1 | enzyme activity | inhibitor |  | 10 µM | inhibition | 2% |
| CN1CC(Oc2cnc(C#N)cc2-c2ccn3nc(NC(=O)C4CC4)cc3c2)C1 | enzyme activity | inhibitor |  | 1 µM | inhibition | 1% |
| O=C(Nc1cnn(-c2csc(C(=O)NC3COC3)c2)c1)Nc1c(F)cccc1Cl | enzyme activity | inhibitor |  | 5 µM | remaining activity | 89% |
| Cc1ccc(NC(=O)c2ccc(CN3CCN(C)CC3)cc2)cc1Nc1nccc(-c2cncc(-c3oncc3C)c2)n1 | enzyme activity | inhibitor |  | 0.5 µM | remaining activity | ≤ 50% |
| Cc1ccc(Nc2nccc(N(C)c3ccc4c(C)n(C)nc4c3)n2)cc1S(N)(=O)=O | enzyme activity | inhibitor |  | 10 µM | inhibition | 73% |
| Cc1nc(C2CCN(C(=O)c3ccc(OC(F)(F)F)cc3N)CC2)c2ncc(N3CCN(C)CC3)cc2n1 | cell-free assay |  | competition with immobilised ligand | 1 µM | remaining binding | 91% |
| Nc1nc(Nc2ccc(S(N)(=O)=O)cc2)nn1C(=O)c1c(F)cccc1F | cell-free assay |  |  | 0.5 µM | remaining signal | 95.5% |
| C[C@H](c1ccnc(Nc2nc3ccc(-c4cc(N(C)C)ncn4)cc3[nH]2)c1)N1CCN(C(=O)CC(F)(F)F)CC1 | cell-free assay |  | competition with immobilised ligand | 0.1 µM | remaining binding | 100% |
| COc1cc2ncnc(Nc3ccc(Oc4ccccc4)cc3C)c2cc1OC | enzyme activity | inhibitor |  | 1 µM | inhibition | 5% |
| Cc1ccc(C(=O)Nc2ccc(CN3CCN(C)CC3)c(C(F)(F)F)c2)cc1C#Cc1cnc2cccnn12 | enzyme activity | inhibitor |  | 23.5 nM | remaining activity | 100% |
| CNC(=O)c1cc(Oc2ccc(NC(=O)Nc3ccc(Cl)c(C(F)(F)F)c3)cc2)ccn1 | cell-free assay |  |  | 0.5 µM | remaining signal | 102% |
| CC1=C(C#N)C(c2ccc3c(c2)c(NC(=O)c2ccccc2C)nn3C)C(C#N)=C(C)N1 | cell-free assay |  | competition with immobilised ligand | 1 µM | remaining binding | 94% |
| Cc1[nH]c(/C=C2\C(=O)Nc3ccc(F)cc32)c(C)c1C(=O)N[C@H]1CCN(C(=O)N(C)C)C1 | enzyme activity | inhibitor |  | 1 µM | remaining activity | 27% |
| CCS(=O)(=O)c1cc2cc(C[C@](O)(CC(C)(C)c3ccc(F)cc3C(N)=O)C(F)(F)F)[nH]c2cn1 | cell-free assay |  | competition with immobilised ligand | 1 µM | remaining binding | 97% |
| N#CCCc1ccc2c(c1)-c1[nH]c3ccc([N+](=O)[O-])cc3c1CC(=O)N2 | cell-free assay |  |  | 0.5 µM | remaining signal | 82.2% |
| CNCc1ccccc1-c1csc([C@@H](C)Nc2nc(C)nc3cc(OC)c(OC)cc23)c1 | cell-free assay |  | competition with immobilised ligand | 1 µM | remaining binding | 86% |
| CC(C)(C)c1nc2c(s1)c1nc(N)ncc1c1ccc(NS(=O)(=O)c3c(F)cccc3F)c(F)c12 | enzyme activity | inhibitor | radiometric | 1 µM | remaining activity | 99% |
| O=S(=O)(NC1CCC(c2cc(F)ccc2F)(S(=O)(=O)c2ccc(Cl)cc2)CC1)C(F)(F)F (centres unmarked) | cell-free assay |  | competition with immobilised ligand | 1 µM | remaining binding | 90% |
| CN(c1nccc(-c2cnn3ncccc23)n1)C1CC1 | cell-free assay |  |  | 1 µM | remaining signal | 100% |
